How the values were obtained:
[1] = test system: Human immunodeficiency virus 1; assay: Antiviral activity against HIV1 with reverse transcriptase Y188L mutation in human CEM cells assessed as protection against virus-induced cytopathicity; format: functional, organism-based; conditions: Human immunodeficiency virus 1, CCRF-CEM
Summary of the method: (§1)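 CEM cells (~3 × 10⁵ cells/mL) were infected with ~100 CCID₅₀ virus per mL and seeded with serial compound dilutions. After 4 days at 37 °C, syncytium (giant cell) formation was scored microscopically. EC₅₀ is the concentration giving 50% protection against virus cytopathicity.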

[2] = test system: Respiratory syncytial virus; assay: Antiviral activity against RSV Long in human HeLa cells assessed as protection against virus-induced cytopathicity; format: functional, organism-based
Summary of the method: (§2)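 Confluent cell monolayers inoculated with 100 CCID₅₀ virus. After 1-2 h adsorption, residual virus removed and cultures incubated with varying compound concentrations. Cytopathicity scored once it reached completion in untreated infected controls. EC₅₀ = dose reducing virus-induced cytopathogenicity by 50%.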

Sindbis virus = assay: Antiviral activity against Sindbis virus in african green monkey Vero cells assessed as protection against virus-induced cytopathicity; format: functional, organism-based; summary of the method: as §2
[3] = target: Human immunodeficiency virus type 1 reverse transcriptase (Human immunodeficiency virus 1, UniProt Q72547, K103N); assay: Inhibition of HIV1 reverse transcriptase p66/p51 K103N mutant; conditions: read-out: IC50
Summary of the method: (§3)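 Substrate was 0.5 µg poly(rA)/oligo(dT) 10:1 (0.3 µM 3′-OH ends) with 10 µM [³H]dTTP, at 37 °C. Acid-precipitable radioactivity was counted on GF/C filters after TCA washes.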

[4] = test system: Vesicular stomatitis virus; assay: Antiviral activity against VSV in human HEL cells assessed as protection against virus-induced cytopathicity; format: functional, organism-based
Influenza A virus [5] = assay: Antiviral activity against influenza H1N1 virus in MDCK cells assessed as reduction of virus-induced cytopathicity by MTS method; format: functional, organism-based; conditions: Influenza A virus, H1N1, MDCK
Coxsackievirus B4 [6] = assay: Antiviral activity against Coxsackievirus B4 in african green monkey Vero cells assessed as protection against virus-induced cytopathicity; format: functional, organism-based; conditions: Enterovirus B; summary of the method: as §2
[7] = test system: Human immunodeficiency virus 1; assay: Antiviral activity against HIV1 3B in human CEM cells assessed as protection against virus-induced cytopathicity after 4 days; format: functional, organism-based; conditions: Human immunodeficiency virus 1, 3B, CCRF-CEM, 96 h
Summary of the method: (§4)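 CEM cells (~3 × 10⁵ cells/mL) infected with ~100 CCID₅₀ per mL of HIV-1 (IIIB) or HIV-2 (ROD), then seeded into wells containing compound dilutions. After 4 days at 37 °C, syncytium (giant cell) formation was examined microscopically. EC₅₀ = concentration protecting CEM cells from HIV cytopathicity by 50%.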

Influenza A virus H3N2 [8] = assay: Antiviral activity against influenza H3N2 virus in MDCK cells assessed as reduction of virus-induced cytopathicity by visual cytopathic effect scoring method; format: functional, organism-based
Influenza A virus [9] = assay: Antiviral activity against influenza H1N1 virus in MDCK cells assessed as reduction of virus-induced cytopathicity by visual cytopathic effect scoring method; format: functional, organism-based
[10] = target: Human immunodeficiency virus type 1 reverse transcriptase (Human immunodeficiency virus 1, UniProt Q72547, Y181I); assay: Inhibition of HIV1 reverse transcriptase p66/p51 Y181I mutant; conditions: read-out: IC50; summary of the method: as §3
Human alphaherpesvirus 2 = assay: Antiviral activity against HSV2 G in human HEL cells assessed as protection against virus-induced cytopathicity; format: functional, organism-based; conditions: Human alphaherpesvirus 2, strain G; summary of the method: as §2
[11] = Cytotoxicity against human HeLa cells assessed as drug level causing microscopically detectable alteration of normal cell morphology after 3 days; format: cell-based
Summary of the method: (§5)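 Serial compound dilutions added to confluent HeLa or Vero monolayers. MCC = minimum concentration causing microscopically detectable alteration of cell morphology after 3 days of incubation.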

[12] = test system: Human immunodeficiency virus 1; assay: Antiviral activity against HIV1 with reverse transcriptase Y181I mutation in human CEM cells assessed as protection against virus-induced cytopathicity; format: functional, organism-based; conditions: Human immunodeficiency virus 1, CCRF-CEM; summary of the method: as §1
Influenza B virus [13] = assay: Antiviral activity against influenza B virus in MDCK cells assessed as reduction of virus-induced cytopathicity by MTS method; format: functional, organism-based
Felid alphaherpesvirus 1 = assay: Antiviral activity against Feline herpesvirus in feline […] cells assessed as inhibition of virus-induced cytopathicity; format: functional, organism-based
[14] = test system: Human immunodeficiency virus 1; assay: Antiviral activity against HIV1 with reverse transcriptase L100I mutation in human CEM cells assessed as protection against virus-induced cytopathicity; format: functional, organism-based; conditions: Human immunodeficiency virus 1, CCRF-CEM; summary of the method: as §1
Feline coronavirus = assay: Antiviral activity against Feline coronavirus in feline […] cells assessed as inhibition of virus-induced cytopathicity; format: functional, organism-based; conditions: Alphacoronavirus 1
L1210 = assay: Antiproliferative activity against mouse L1210 cells after 2 days; format: cell-based; conditions: L1210, 48 h
Summary of the method: (§6)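 Cells seeded at 5 × 10⁴ to 7.5 × 10⁴ cells/200 µL with or without serial compound dilutions; incubated at 37 °C for 2 days (L1210) or 3 days (Molt4/C8, CEM). Cell numbers counted with a Coulter counter. CC₅₀ = concentration reducing proliferation by 50% versus untreated controls, read from plots of cell number (% of control) against concentration. Means of at least two independent experiments.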

Human alphaherpesvirus 1 [15] = assay: Antiviral activity against thymidine kinase deficient and acyclovir resistant HSV1 KOS in human HEL cells assessed as protection against virus-induced cytopathicity; format: functional, organism-based; conditions: Human alphaherpesvirus 1, KOS
CCRF-CEM = assay: Antiproliferative activity against human CEM cells after 3 days; format: cell-based; conditions: 72 h; summary of the method: as §6
Vaccinia virus = assay: Antiviral activity against Vaccinia virus Lederle in human HEL cells assessed as protection against virus-induced cytopathicity; format: functional, organism-based; conditions: Orthopoxvirus vaccinia
[16] = Cytotoxicity against MDCK cells assessed as drug level causing microscopically detectable alteration of normal cell morphology; format: cell-based, Canis lupus familiaris; conditions: dog
[17] = Antiproliferative activity against human Molt4/C8 cells after 3 days; format: cell-based; conditions: MOLT-4, 72 h; summary of the method: as §6
Human respirovirus 3 = assay: Antiviral activity against Parainfluenza virus type 3 in african green monkey Vero cells assessed as protection against virus-induced cytopathicity; format: functional, organism-based; conditions: Human respirovirus 3, Vero; summary of the method: as §2
[18] = Cytotoxicity against feline CRFK cells by MTS assay; format: cell-based, Felis catus; conditions: cat
[19] = test system: Human immunodeficiency virus 1; assay: Antiviral activity against HIV1 with reverse transcriptase Y181C mutation in human CEM cells assessed as protection against virus-induced cytopathicity; format: functional, organism-based; conditions: Human immunodeficiency virus 1, CCRF-CEM; summary of the method: as §1
[20] = Cytotoxicity against human HEL cells assessed as drug level causing microscopically detectable alteration of normal cell morphology after 3 days; format: cell-based
[21] = test system: Human immunodeficiency virus 2; assay: Antiviral activity against HIV2 ROD in human CEM cells assessed as protection against virus-induced cytopathicity after 4 days; format: functional, organism-based; conditions: Human immunodeficiency virus 2, ROD, CCRF-CEM, 96 h; summary of the method: as §4
[22] = target: Human immunodeficiency virus type 1 reverse transcriptase (Human immunodeficiency virus 1, UniProt Q72547, L100I); assay: Inhibition of HIV1 reverse transcriptase p66/p51 L100I mutant; conditions: read-out: IC50; summary of the method: as §3
[23] = test system: Mammalian orthoreovirus 1; assay: Antiviral activity against Reovirus 1 in african green monkey Vero cells assessed as protection against virus-induced cytopathicity; format: functional, organism-based; conditions: Mammalian orthoreovirus 1, Vero; summary of the method: as §2
[24] = test system: Vesicular stomatitis virus; assay: Antiviral activity against VSV in human HeLa cells assessed as protection against virus-induced cytopathicity; format: functional, organism-based
Influenza A virus H3N2 [25] = assay: Antiviral activity against influenza H3N2 virus in MDCK cells assessed as reduction of virus-induced cytopathicity by MTS method; format: functional, organism-based
[26] = target: Human immunodeficiency virus type 1 reverse transcriptase (Human immunodeficiency virus 1, UniProt Q72547); assay: Inhibition of HIV1 reverse transcriptase p66/p51; conditions: read-out: IC50
[27] = Cytotoxicity against african green monkey Vero cells assessed as drug level causing microscopically detectable alteration of normal cell morphology after 3 days; format: cell-based; conditions: chlorocebus sabaeus; summary of the method: as §5
Punta Toro virus = assay: Antiviral activity against Punta Toro virus in african green monkey Vero cells assessed as protection against virus-induced cytopathicity; format: functional, organism-based; summary of the method: as §2
Human alphaherpesvirus 1 [28] = assay: Antiviral activity against HSV1 KOS in human HEL cells assessed as protection against virus-induced cytopathicity; format: functional, organism-based; conditions: Human alphaherpesvirus 1, KOS
[29] = test system: Human immunodeficiency virus 1; assay: Antiviral activity against HIV1 with reverse transcriptase K103N mutation in human CEM cells assessed as protection against virus-induced cytopathicity; format: functional, organism-based; conditions: Human immunodeficiency virus 1, CCRF-CEM; summary of the method: as §1
Influenza B virus [30] = assay: Antiviral activity against influenza B virus in MDCK cells assessed as reduction of virus-induced cytopathicity by visual cytopathic effect scoring method; format: functional, organism-based
Coxsackievirus B4 [31] = assay: Antiviral activity against Coxsackievirus B4 in human HeLa cells assessed as protection against virus-induced cytopathicity; format: functional, organism-based; conditions: Enterovirus B; summary of the method: as §2
[32] = Cytotoxicity against MDCK cells by MTS assay; format: cell-based, Canis lupus familiaris; conditions: dog

## Cc1cc(C)cc(S(=O)(=O)c2c(C(=O)NC(C)C(N)=O)[nH]c3ccc(Cl)cc23)c1 (stereo unspecified)
[1]
  IC50: 660 nM
[2]
  EC50: > 100 µM
Sindbis virus
  EC50: > 20 µM
[3]
  IC50: 190 nM
[4]
  EC50: > 100 µM
Influenza A virus [5]
  EC50: > 4 µM
Coxsackievirus B4 [6]
  EC50: > 20 µM
[7]
  EC50: 1.6 nM
Influenza A virus H3N2 [8]
  EC50: > 4 µM
Influenza A virus [9]
  EC50: > 4 µM
[10]
  IC50: 2490 nM
Human alphaherpesvirus 2
  EC50: > 100 µM
[11]
  MCC at 72 h: 100 µM
[12]
  IC50: > 1000 nM
Influenza B virus [13]
  EC50: > 4 µM
Felid alphaherpesvirus 1
  EC50: > 20 µM
[14]
  IC50: 9 nM
Feline coronavirus
  EC50: > 20 µM
L1210
  IC50: 12 µM
Human alphaherpesvirus 1 [15]
  EC50: > 100 µM
CCRF-CEM
  IC50: 11 µM
Vaccinia virus
  EC50: > 100 µM
[16]
  MCC: 20 µM
[17]
  IC50: 3.8 µM
Human respirovirus 3
  EC50: > 20 µM
[18]
  CC50: 39.3 µM
[19]
  IC50: 96 nM
[20]
  MCC at 72 h: > 100 µM
[21]
  EC50: > 10 µM
[22]
  IC50: 112 nM
[23]
  EC50: > 20 µM
[24]
  EC50: > 100 µM
Influenza A virus H3N2 [25]
  EC50: > 4 µM
[26]
  IC50: 20 nM
[27]
  MCC at 72 h: 100 µM
Punta Toro virus
  EC50: > 20 µM
Human alphaherpesvirus 1 [28]
  EC50: > 100 µM
[29]
  IC50: 14 nM
Influenza B virus [30]
  EC50: > 4 µM
Coxsackievirus B4 [31]
  EC50: 6 µM
[32]
  CC50: 16 µM

From ChEMBL document CHEMBL1153955, “Indolylarylsulfones bearing natural and unnatural amino acids. Discovery of potent inhibitors of HIV-1 non-nucleoside wild type and resistant mutant strains reverse transcriptase and coxsackie B4 virus” (J Med Chem, 2009)
